{"source": "ChEMBL document CHEMBL3259704", "about": "“Second generation steroidal 4-aminoquinolines are potent, dual-target inhibitors of the botulinum neurotoxin serotype A metalloprotease and P. falciparum malaria” (J Med Chem, 2014)", "key": {"[1]": {"tested_on": "Plasmodium falciparum", "test": "Resistance index, ratio of IC50 for CQ, MFQ-resistant Plasmodium falciparum TM91C235 clone Southeast asian isolate to IC50 for CQ, MFQ-susceptible Plasmodium falciparum D6 clone Sierra 1/UNC isolate", "assay_type": "functional"}, "[2]": {"tested_on": "Plasmodium falciparum", "test": "Antimalarial activity against CQ, MFQ-resistant Plasmodium falciparum TM91C235 clone Southeast asian isolate assessed as inhibition of parasite proliferation by MSF assay", "assay_type": "functional, organism-based", "how_it_was_run": "(§1)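 SYBR Green I fluorescence (MSF) microtiter drug-sensitivity assay: malarial DNA content is the measure of in vitro parasite proliferation. Resistance index is the IC90 ratio of the resistant strain to D6.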"}, "[3]": {"molecular_target": "Botulinum neurotoxin type A (Clostridium botulinum) (UniProt P0DPI0)", "sequence (P0DPI0 2-448 limits assumed)": "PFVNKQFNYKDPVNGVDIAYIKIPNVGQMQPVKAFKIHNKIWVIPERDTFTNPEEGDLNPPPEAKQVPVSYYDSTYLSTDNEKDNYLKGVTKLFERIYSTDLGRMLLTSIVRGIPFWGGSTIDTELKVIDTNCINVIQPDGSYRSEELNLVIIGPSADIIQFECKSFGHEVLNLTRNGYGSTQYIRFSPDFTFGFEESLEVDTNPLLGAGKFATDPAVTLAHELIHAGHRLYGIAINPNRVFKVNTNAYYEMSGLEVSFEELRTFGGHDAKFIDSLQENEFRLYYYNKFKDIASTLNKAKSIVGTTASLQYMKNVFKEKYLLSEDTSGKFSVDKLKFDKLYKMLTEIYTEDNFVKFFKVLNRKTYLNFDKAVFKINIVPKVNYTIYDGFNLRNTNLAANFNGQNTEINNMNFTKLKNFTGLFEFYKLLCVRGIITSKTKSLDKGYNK", "test": "Inhibition of Clostridium botulinum recombinant BoNT/A light chain using N-terminal acetylated, C-terminal aminated SNAP-25 (187-203) as substrate at 20 uM by reverse-phase HPLC analysis", "how_it_was_run": "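Recombinant BoNT/A LC with SNAP-25 187–203 peptide substrate in 40 mM HEPES–0.05% Tween, pH 7.3, with 0.5 mg/mL BSA and 50 μM excess Zn, at 37 °C. Quenched with TFA; reverse-phase HPLC product/substrate peak areas give percent inhibition, run in duplicate.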"}, "[4]": {"test": "Half life in mouse liver microsomes", "assay_type": "ADME", "conditions": "liver microsomes"}, "[5]": {"tested_on": "Plasmodium falciparum", "test": "Resistance index, ratio of IC50 for CQ-resistant, MFQ-susceptible Plasmodium falciparum W2 clone Indochina 1 isolate to IC50 for CQ, MFQ-susceptible Plasmodium falciparum D6 clone Sierra 1/UNC isolate", "assay_type": "functional"}, "[6]": {"test": "Selectivity index, ratio of IC50 for human HepG2 cells to IC50 for CQ, MFQ-resistant Plasmodium falciparum TM91C235 clone Southeast asian isolate", "assay_type": "toxicity, cell-based", "conditions": "read-out: Ratio IC50"}, "[7]": {"molecular_target": "Botulinum neurotoxin type A (Clostridium botulinum, UniProt P0DPI0)", "sequence (P0DPI0 2-448 limits assumed)": "as above", "test": "Inhibition of Clostridium botulinum recombinant BoNT/A light chain using N-terminal acetylated, C-terminal aminated SNAP-25 (187-203) as substrate by reverse-phase HPLC analysis", "how_it_was_run": "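Same HPLC LC cleavage assay (pH 7.3 HEPES/Tween, BSA, excess Zn, 37 °C). […] Ki comes from velocity versus substrate at several inhibitor levels, globally fit to a competitive model.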"}, "[8]": {"test": "Selectivity index, ratio of IC50 for human HepG2 cells to IC50 for CQ-resistant, MFQ-susceptible Plasmodium falciparum W2 clone Indochina 1 isolate", "assay_type": "toxicity, cell-based", "conditions": "read-out: Ratio IC50"}, "[9]": {"tested_on": "Plasmodium falciparum", "test": "Antimalarial activity against CQ-resistant, MFQ-susceptible Plasmodium falciparum W2 clone Indochina 1 isolate assessed as inhibition of parasite proliferation by MSF assay", "assay_type": "functional, organism-based", "how_it_was_run": "as §1"}, "[10]": {"test": "Half life in human liver microsomes", "assay_type": "ADME", "conditions": "liver microsomes"}, "[11]": {"test": "Selectivity index, ratio of IC50 for human HepG2 cells to IC50 for CQ, MFQ-susceptible Plasmodium falciparum D6 clone Sierra 1/UNC isolate", "assay_type": "toxicity, cell-based", "conditions": "read-out: Ratio IC50"}, "[12]": {"tested_on": "HepG2", "test": "Cytotoxicity against human HepG2 cells assessed as cell viability after 48 hrs by MTT assay", "assay_type": "cell-based", "conditions": "HepG2, 48 h"}, "[13]": {"tested_on": "Plasmodium falciparum", "test": "Antimalarial activity against CQ, MFQ-susceptible Plasmodium falciparum D6 clone Sierra 1/UNC isolate assessed as inhibition of parasite proliferation by MSF assay", "assay_type": "functional, organism-based", "how_it_was_run": "as §1"}}, "data": [{"smiles": "CC(=O)O[C@H]1C[C@H]2[C@@H]([C@H](OC(C)=O)C[C@@H]3C[C@H](N(C)C)CC[C@@]32C)[C@@H]2CC[C@H]([C@H](C)CCCNCCNc3ccnc4cc(Cl)ccc34)[C@@]12C", "values": [{"measurement": "Ratio IC50", "setting": "[1]", "result": 0.77}, {"measurement": "IC50", "setting": "[2]", "result": 32.4, "unit": "nM"}, {"measurement": "inhibition", "setting": "[3]", "result": 93.5, "unit": "%"}, {"measurement": "half-life", "setting": "[4]", "result": 1, "unit": "h"}, {"measurement": "Ratio IC50", "setting": "[5]", "result": 47}, {"measurement": "selectivity ratio", "setting": "[6]", "result": 435}, {"measurement": "IC50", "setting": "[7]", "result": 1020, "unit": "nM"}, {"measurement": "selectivity ratio", "setting": "[8]", "result": 714}, {"measurement": "IC50", "setting": "[9]", "result": 19.7, "unit": "nM"}, {"measurement": "half-life", "setting": "[10]", "result": 1, "unit": "h"}, {"measurement": "selectivity ratio", "setting": "[11]", "result": 333}, {"measurement": "IC50", "setting": "[12]", "result": 14100, "unit": "nM"}, {"measurement": "IC50", "setting": "[13]", "result": 42.3, "unit": "nM"}]}]}
